Measured values published in the RNAGym collection of RNA variant scans (doi:10.1002/anie.201605470).

B1: Osa-1-4 twister ribozyme (parent)
chain: CCGCCUAACACUGCCAAUGCCGGUCCCAAGCCCGGAUAAAAGUGGAGGGGGCGG

Variants of: B1
Assay: self-cleavage, relative activity (ratio to wild type); higher = more cleavage; co-transcriptional
Summary of the method: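 In vitro transcription at 37 °C for 2 h allowed the twister ribozyme to cleave itself as it was made. Its 54-nucleotide Oryza sativa template had been synthesised with 97 % wild-type base and 1 % of each other base at the 48 positions downstream of the cleavage site. A template-switching oligonucleotide was used for reverse transcription, followed by PCR amplification and deep sequencing. Whether reads carried upstream sequence set the cleavage status, and relative activity is the fraction cleaved normalised to wild type.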
CCGCCUAACACUGCCAAUGCCGGUCCCUAGCCCGGAUAAAAGUGGAGGGGGUGG gave a self-cleavage of 0.97. CCGCCUAACACUACCAAUGCCGGUCCCUAGCCCGGAUAAAAGUGGAGGGGGCGG gave a self-cleavage of 0.06. Variant CCGCCUAACACUCCCAAUGCCGGUCCCUAGCCCGGAUAAAAGUGGAGGGGGCGG has a self-cleavage of 0.02. Variant CCGCCUAACACUUCCAAUGCCGGUCCCUAGCCCGGAUAAAAGUGGAGGGGGCGG has a self-cleavage of 0.03. Variant CCGCCUAACACUGCCAAUACCGGUCCCUAGCCCGGAUAAAAGUGGAGGGGGCGG has a self-cleavage of 0.24. With CCGCCUAACACUGCCAAUCCCGGUCCCUAGCCCGGAUAAAAGUGGAGGGGGCGG the self-cleavage was 0.07. CCGCCUAACACUGCCAAUUCCGGUCCCUAGCCCGGAUAAAAGUGGAGGGGGCGG gave a self-cleavage of 0.13. CCGCCUAACACUGCCAAUGCCAGUCCCUAGCCCGGAUAAAAGUGGAGGGGGCGG gave a self-cleavage of 0.34. For CCGCCUAACACUGCCAAUGCCCGUCCCUAGCCCGGAUAAAAGUGGAGGGGGCGG, the self-cleavage was 0.06. CCGCCUAACACUGCCAAUGCCUGUCCCUAGCCCGGAUAAAAGUGGAGGGGGCGG gave a self-cleavage of 0.2. With CCGCCUAACACUGCCAAUGCCGAUCCCUAGCCCGGAUAAAAGUGGAGGGGGCGG the self-cleavage was 0.14. With CCGCCUAACACUGCCAAUGCCGCUCCCUAGCCCGGAUAAAAGUGGAGGGGGCGG the self-cleavage was 0.05. CCGCCUAACACUGCCAAUGCCGUUCCCUAGCCCGGAUAAAAGUGGAGGGGGCGG showed a self-cleavage of 0.07. Variant CCGCCUAACACUGCCAAUGCCGGUCCCUAACCCGGAUAAAAGUGGAGGGGGCGG has a self-cleavage of 0.04. In the case of CCGCCUAACACUGCCAAUGCCGGUCCCUACCCCGGAUAAAAGUGGAGGGGGCGG, the self-cleavage is reported as 0.05. With CCGCCUAACACUGCCAAUGCCGGUCCCUAUCCCGGAUAAAAGUGGAGGGGGCGG the self-cleavage was 0.04. CCGCCUAACACUGCCAAUGCCGGUCCCUAGCCCAGAUAAAAGUGGAGGGGGCGG showed a self-cleavage of 0.39. CCGCCUAACACUGCCAAUGCCGGUCCCUAGCCCCGAUAAAAGUGGAGGGGGCGG gave a self-cleavage of 0.18. Work on CCGCCUAACACUGCCAAUGCCGGUCCCUAGCCCUGAUAAAAGUGGAGGGGGCGG yielded a self-cleavage of 0.28. With CCGCCUAACACUGCCAAUGCCGGUCCCUAGCCCGAAUAAAAGUGGAGGGGGCGG the self-cleavage was 0.73. Work on CCGCCUAACACUGCCAAUGCCGGUCCCUAGCCCGCAUAAAAGUGGAGGGGGCGG yielded a self-cleavage of 0.15. CCGCCUAACACUGCCAAUGCCGGUCCCUAGCCCGUAUAAAAGUGGAGGGGGCGG showed a self-cleavage of 0.71. CCGCCUAACACUGCCAAUGCCGGUCCCUAGCCCGGAUAAAAAUGGAGGGGGCGG gave a self-cleavage of 0.16. For CCGCCUAACACUGCCAAUGCCGGUCCCUAGCCCGGAUAAAACUGGAGGGGGCGG, the self-cleavage was 0.09. For CCGCCUAACACUGCCAAUGCCGGUCCCUAGCCCGGAUAAAAUUGGAGGGGGCGG, the self-cleavage was 0.06. With CCGCCUAACACUGCCAAUGCCGGUCCCUAGCCCGGAUAAAAGUAGAGGGGGCGG the self-cleavage was 0.74. For CCGCCUAACACUGCCAAUGCCGGUCCCUAGCCCGGAUAAAAGUCGAGGGGGCGG, the self-cleavage was 0.78. In the case of CCGCCUAACACUGCCAAUGCCGGUCCCUAGCCCGGAUAAAAGUUGAGGGGGCGG, the self-cleavage is reported as 0.49. CCGCCUAACACUGCCAAUGCCGGUCCCUAGCCCGGAUAAAAGUGAAGGGGGCGG showed a self-cleavage of 0.09. CCGCCUAACACUGCCAAUGCCGGUCCCUAGCCCGGAUAAAAGUGCAGGGGGCGG showed a self-cleavage of 0.06. CCGCCUAACACUGCCAAUGCCGGUCCCUAGCCCGGAUAAAAGUGUAGGGGGCGG showed a self-cleavage of 0.07. For CCGCCUAACACUGCCAAUGCCGGUCCCUAGCCCGGAUAAAAGUGGAAGGGGCGG, the self-cleavage was 0.09. CCGCCUAACACUGCCAAUGCCGGUCCCUAGCCCGGAUAAAAGUGGACGGGGCGG showed a self-cleavage of 0.06. For CCGCCUAACACUGCCAAUGCCGGUCCCUAGCCCGGAUAAAAGUGGAUGGGGCGG, the self-cleavage was 0.1. With CCGCCUAACACUGCCAAUGCCGGUCCCUAGCCCGGAUAAAAGUGGAGAGGGCGG the self-cleavage was 0.06. Work on CCGCCUAACACUGCCAAUGCCGGUCCCUAGCCCGGAUAAAAGUGGAGCGGGCGG yielded a self-cleavage of 0.06. With CCGCCUAACACUGCCAAUGCCGGUCCCUAGCCCGGAUAAAAGUGGAGUGGGCGG the self-cleavage was 0.06. In the case of CCGCCUAACACUGCCAAUGCCGGUCCCUAGCCCGGAUAAAAGUGGAGGAGGCGG, the self-cleavage is reported as 0.08. Work on CCGCCUAACACUGCCAAUGCCGGUCCCUAGCCCGGAUAAAAGUGGAGGCGGCGG yielded a self-cleavage of 0.06. CCGCCUAACACUGCCAAUGCCGGUCCCUAGCCCGGAUAAAAGUGGAGGUGGCGG gave a self-cleavage of 0.09. Work on CCGCCUAACACUGCCAAUGCCGGUCCCUAGCCCGGAUAAAAGUGGAGGGAGCGG yielded a self-cleavage of 0.42. With CCGCCUAACACUGCCAAUGCCGGUCCCUAGCCCGGAUAAAAGUGGAGGGCGCGG the self-cleavage was 0.81. Variant CCGCCUAACACUGCCAAUGCCGGUCCCUAGCCCGGAUAAAAGUGGAGGGUGCGG has a self-cleavage of 0.95. CCGCCUAACACUGCCAAUGCCGGUCCCUAGCCCGGAUAAAAGUGGAGGGGACGG showed a self-cleavage of 0.28. For CCGCCUAACACUGCCAAUGCCGGUCCCUAGCCCGGAUAAAAGUGGAGGGGCCGG, the self-cleavage was 0.08. CCGCCUAACACUGCCAAUGCCGGUCCCUAGCCCGGAUAAAAGUGGAGGGGUCGG gave a self-cleavage of 0.2. Work on CCGCCUAACACUGCCAAUGCCGGUCCCUAGCCCGGAUAAAAGUGGAGGGGGCAG yielded a self-cleavage of 0.42. For CCGCCUAACACUGCCAAUGCCGGUCCCUAGCCCGGAUAAAAGUGGAGGGGGCCG, the self-cleavage was 0.08.
